# Screens (PubChem BioAssay)
# MDM2 E3 inh: MDM2-luciferase reporter signal enhancers, primary screen, MDM2 E3 ligase inhibitor project, cell-based, luminescence, 1536-well; E3 ubiquitin-protein ligase Mdm2 (Homo sapiens), Q00987; cell-based MDM2 ubiquitination luciferase reporter, 2 h; 0 = plate control, 100 = twice control, blank-subtracted; signal enhancement, % at 5 µM; actives 0.11% (n = 210,000); AID 1230, 2008;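 active = signal enhancement of 30% or more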;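 note: luminescence tracks abundance of the self-degrading MDM2-luciferase fusion protein; higher signal means inhibition of MDM2 E3 ligase activity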
# Target sequence (Q00987 whole entry, looked up, the tested form may be a part): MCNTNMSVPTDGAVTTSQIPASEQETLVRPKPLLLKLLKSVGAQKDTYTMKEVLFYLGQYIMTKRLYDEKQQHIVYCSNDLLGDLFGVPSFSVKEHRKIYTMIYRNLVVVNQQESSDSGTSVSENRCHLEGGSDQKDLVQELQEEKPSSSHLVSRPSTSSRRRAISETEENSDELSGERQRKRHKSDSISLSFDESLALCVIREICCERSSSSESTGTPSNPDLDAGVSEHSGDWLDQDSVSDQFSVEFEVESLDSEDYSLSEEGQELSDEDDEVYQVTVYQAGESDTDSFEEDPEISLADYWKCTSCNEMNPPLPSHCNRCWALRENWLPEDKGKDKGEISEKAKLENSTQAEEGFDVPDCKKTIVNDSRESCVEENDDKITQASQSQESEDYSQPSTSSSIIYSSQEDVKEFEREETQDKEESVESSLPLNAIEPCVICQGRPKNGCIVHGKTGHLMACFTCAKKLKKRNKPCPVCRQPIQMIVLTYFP
#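 Timing – 2 h compound exposure at 37 °C · Assay system – mammalian cells stably expressing self-ubiquitinating, self-degrading MDM2 E3–luciferase fusion · Amount – 2000 cells seeded into each well · Measure – % luminescence enhancement versus blank-corrected plate control mean · Measured by – SteadyLite luminescence, 15 min reagent step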
# Rad51 HR inh: human RAD51 strand exchange inhibitors, primary screen, biochemical, fluorescence | DNA repair protein RAD51 homolog 1 (Homo sapiens), Q06609 | hRad51 DNA strand exchange, fluorescence dequenching | inhibition, % at 10 µM | actives 0.085% (n = 200,000);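 active = inhibition above 40% at the single screening dose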;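 note: 0% = DMSO control wells and 100% = blanks with heterologous ssDNA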
#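 Material: Human Rad51 nucleoprotein filaments preassembled on unlabelled ssDNA | Also added: Labelled 47-mer dsDNA for strand exchange | Dosing: Single dose, 10 µM final compound | Schedule: 30-min compound preincubation and 15-min exchange, both room temperature | Technique: Fluorescence dequenching at 485/520 nm | Measure: Percent inhibition relative to plate controls and blanks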
# HSV replic up: enhancers of HSV replication in host cells, fold increase, host cell viability. HSV replication augmentation in cells. maximum fold increase. actives 0.005% (n = 220,000). AID 1956, 2009; in the data active = maximum fold increase above about 1.5; tested in PC3 cells
# Hsp70 activator: Hsp70 transcriptional activators, primary screen, cell-based, HeLa, Hsp70 promoter luciferase, luminescence, 10 µM; AID 1203, 2008; HeLa Hsp70 promoter luciferase reporter; scaled: vehicle 0, proteasome-inhibitor control 100%; actives 0.04% (n = 200,000); activation, % at 10 µM;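 active = activation above the mean across all tested compounds plus 3 SD, cutoff set per campaign, cut at about 5.5% in these data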;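 note: 100% = MG132 at 30 µM as the positive control and 0% = DMSO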
# HSF1 inh: HSF1 inhibitors in luciferase reporter cells, primary screen, cell-based, NIH3T3, luminescence | NIH3T3-HGL HSE-luciferase, MG132-induced, luminescence 8 h; stronger effect = lower value | actives 0.77% (n = 300,000) | AID 2098, 2009 | activity change, negative = inhibition, % at 7.5 µM (by protocol);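 active = more than half of replicate wells show activity change below -50%, luminescence cut by over half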;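 note: luciferase reports HSF-1 transcriptional activity via heat shock element; 0% = median of DMSO wells and -100% = zero luminescence signal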
# HSF-1 act: HSF-1 activators, primary screen, NIH3T3-HGL cells, MG132 stress, luminescence, single point; NIH3T3-HGL HSF-1 luciferase reporter, 8 h; 100% = twice DMSO control signal; activation, % at 9 µM; actives 1.7% (n = 300,000); AID 504408, 2011;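 active = mean replicate activation of at least 50% with a set share of replicates each reaching 50%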;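 note: 0% = median of the neutral control wells and 100% = twice that signal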
# * = called active by the depositor; i = inactive; u = inconclusive; x = no result given. An excerpt weighted towards active compounds, which were near 2.6% of everything screened.
SMILES,MDM2 E3 inh,Rad51 HR inh,HSV replic up,Hsp70 activator,HSF1 inh,HSF-1 act
O=C(/C=C/c1ccc2c(c1)OCCCO2)c1ccccc1O,-29,-7,i,0,16,12
O=[N+]([O-])c1nn(-c2ccc3c(c2)OCCO3)n(O)c1=Nc1ccc(Cl)cc1,-19,2,i,0,-79*,-84
O=C1CCC(C(=O)N2CCCCO2)CN1Cc1cccc(F)c1 (configuration not stated),x,x,x,x,6,-14
Brc1cccc(-c2cnco2)c1,-2,12,i,0,3,1
CCOC(=O)N1CCN(C(=O)c2ccc3oc(CCCc4ccccc4)nc3c2)CC1,x,x,x,x,23,61*
COc1ccc(-c2coc3cc4oc(=O)c(CC(=O)O)c(C)c4cc23)cc1,x,x,x,x,21,71*
CC(C)(C)n1nc2c(c1NC(=O)Cc1ccc([N+](=O)[O-])cc1)CS(=O)(=O)C2,x,x,x,x,-7,8
NC(N)=NN=C1c2ccccc2-c2ccccc21,x,x,x,x,3,16
Cc1ccc2nc(-c3ccc(NC(=O)Cc4cccs4)cc3)[nH]c2c1,-20,-4,i,0,37,76*
Cc1cccc(N=Nc2c(C)c(C#N)c(O)[nH]c2=O)c1,-8,-29,u,0,21,54*
CCSc1nsc(NC(=O)Nc2cccc(F)c2)n1,x,x,x,x,-10,3
CC1(c2ccccc2)CC(C)(C)N2C(=O)Cc3cccc1c32 (configuration not stated),-5,-3,i,0,20,29
CC(=O)Cc1nsc(Nc2ccc(C)cc2)n1,38*,7,i,0,7,43
CC(O)CNCCCOc1ccc(Cl)cc1C(C)(C)C (configuration not stated),-2,14,i,0,-66*,-73
CC1=CC(=O)C=C(C)C1=NOS(=O)(=O)c1ccccc1,-36,-9,i,0,28,27
Cc1cc(NC(=O)COc2coc(CN3CCN(c4ccccc4)CC3)cc2=O)no1,x,x,x,x,0,3
CCN(CC)c1ncnc2ccc(Br)cc12,-18,-3,i,0,-53*,-58
O=C(CS(=O)(=O)c1ccccc1)c1cc2cc(F)ccc2oc1=O,x,x,x,x,240,325*
CC(C)Sc1nc2c(cnn2-c2ccc(Cl)cc2)c(=O)[nH]1,x,x,x,x,-4,-2
O=C(NCc1ccccc1)C1CCCC1,x,x,x,x,-62*,-72
COc1cc(S(=O)(=O)Nc2cccc3cn[nH]c23)c(OC)cc1Cl,x,x,x,x,17,26
CCOc1ccc(-c2nnc(-c3ccncc3)o2)cc1,-33,-9,i,0,16,52*
COc1ccc(CC(=O)Nc2ccc(-c3cn4ccccc4n3)cc2)cc1,0,7,i,1,126,184*
NS(=O)(=O)c1cc2c(cc1Cl)NCNS2(=O)=O,x,2,i,0,-69*,-75
COc1ccc(C2(C)NC(=O)N(CC(=O)Nc3ccc(C)cc3Br)C2=O)cc1OC (configuration not stated),x,x,x,x,-4,-16
CC(=O)Nc1ccc(S(=O)(=O)Nc2ccccc2C(=O)N2CCCCCC2)cc1,x,x,x,x,-5,-7
O=C(CSC1CS(=O)(=O)c2cc([N+](=O)[O-])ccc21)NNC(=O)c1ccc(Cl)cc1 (configuration not stated),5,x,i,x,16,61*
